Screens deposited in PubChem by Johns Hopkins Ion Channel Center.
Sampled rows, rich in hits. Any-hit rate of the full collection: about 2.3%.
TRPC4 inh: TRPC4 (mouse) channel inhibition. HEK293 TRPC4beta/mu-opioid, DAMGO-evoked Fluo4 calcium flux; hits give low values. AID 2247. B-score at 10 µM. actives 0.39% (n = 300,000);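 active = B-score over 3 SD under the library average, no early fluorescence shift, positive overall ratio signal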
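Signal: kinetic Fluo4 fluorescence imaging of calcium influx. Material: stable TRPC4beta/mu-opioid receptor HEK293 cells. Probe or stimulus: DAMGO in two steps, submaximal then maximal.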
TRPC6 inhibitor: inhibitors of mouse TRPC6 channel. Q61143. HEK293-TRPC6, membrane potential dye, ACh-evoked depolarization; hits give low values. B-score at 10 µM. actives 1.1% (n = 310,000). AID 2553;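 active = B-score under library mean minus 3 SD, initial fluorescence not abnormally high, positive integrated signal ratio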;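 also: B-score derived from integrated fluorescence ratio over the kinetic read; more negative B-score means stronger inhibition of depolarization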
Target sequence (Q61143 whole entry, looked up): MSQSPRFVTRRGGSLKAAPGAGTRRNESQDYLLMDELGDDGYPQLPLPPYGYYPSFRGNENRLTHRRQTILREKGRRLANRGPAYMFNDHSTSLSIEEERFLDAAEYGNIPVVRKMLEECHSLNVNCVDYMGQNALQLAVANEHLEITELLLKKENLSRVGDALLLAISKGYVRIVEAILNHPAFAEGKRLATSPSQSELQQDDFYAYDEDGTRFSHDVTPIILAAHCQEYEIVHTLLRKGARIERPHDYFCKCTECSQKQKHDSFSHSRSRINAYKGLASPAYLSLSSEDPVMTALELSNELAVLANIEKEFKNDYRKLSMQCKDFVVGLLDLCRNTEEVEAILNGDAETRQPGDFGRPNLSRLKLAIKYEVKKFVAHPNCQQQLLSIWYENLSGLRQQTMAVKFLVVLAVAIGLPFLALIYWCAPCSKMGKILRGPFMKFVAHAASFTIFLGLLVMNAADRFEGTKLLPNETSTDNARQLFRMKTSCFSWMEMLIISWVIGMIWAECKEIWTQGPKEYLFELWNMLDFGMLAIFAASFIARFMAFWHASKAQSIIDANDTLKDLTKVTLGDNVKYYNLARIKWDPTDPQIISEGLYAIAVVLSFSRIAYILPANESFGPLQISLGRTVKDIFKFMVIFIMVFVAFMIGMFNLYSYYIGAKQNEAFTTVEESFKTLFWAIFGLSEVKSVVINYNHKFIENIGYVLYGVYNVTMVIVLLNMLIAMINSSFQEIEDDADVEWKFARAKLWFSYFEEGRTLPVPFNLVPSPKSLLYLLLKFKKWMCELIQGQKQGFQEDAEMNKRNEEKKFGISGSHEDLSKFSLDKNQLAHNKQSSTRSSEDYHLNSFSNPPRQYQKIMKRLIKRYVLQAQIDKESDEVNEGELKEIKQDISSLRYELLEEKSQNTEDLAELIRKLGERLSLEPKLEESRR
TRPC4 potent: TRPC4 (mouse) allosteric potentiation; Q9QUQ5; HEK293 TRPC4beta/mu-opioid, DAMGO EC20, Fluo-4 Ca2+ flux; hits give high values; B-score at 10 µM; actives 0.42% (n = 310,000);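 active = B-score of calcium response area above 5 SD of library B-scores, with initial fluorescence ratio within 5 SD of library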
TRPC4 act: opens the mouse TRPC4 cation channel | Q9QUQ5 | HEK293 TRPC4beta/mu-opioid, Fluo4 calcium fluorescence; hits give high values | B-score at 10 µM | actives 0.49% (n = 310,000) | AID 2237;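 active = B-score above 5 SD of library B-scores, and initial fluorescence ratio not above library mean plus 5 SD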;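 also: positive B-score marks a calcium rise read as TRPC4 activation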
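Assay system – TRPC4beta and mu-opioid receptor HEK293 stable cells · Measured by – Fluo4 fluorescence, kinetic · Schedule – dye loading 45 min room temperature, 110 s kinetic read · Read-out – B-scored integrated calcium fluorescence ratio · Controls – buffer and maximal DAMGO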
TRPC6 activator: activators of mouse TRPC6 channel; HEK293-TRPC6 membrane potential dye fluorescence; hits give high values; B-score at 10 µM; actives 0.13% (n = 310,000); AID 2550;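 active = B-score of the integrated fluorescence ratio above library mean plus 3 SD, and starting fluorescence ratio within library mean plus 5 SD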;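 also: higher score means more depolarization so channel activation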
TRPC4 sel inh 2: second selectivity test of TRPC6 inhibitors: effect on mouse TRPC4; shares compounds with TRPC6 inhibitor; HEK293 TRPC4/MOR, membrane potential dye fluorescence; channel activated by saturating DAMGO dose; inhibition, % at 10 µM; actives 42% (n = 920); AID 2776;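 active = compounds whose fluorescence signal differed from control wells by over 3 SD, either direction, in both duplicate plates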
TRPC4 spec: selectivity of TRPC6 inhibitors: effect on mouse TRPC4 | activity change, negative = inhibition, % at 10 µM | AID 2777 | shares compounds with TRPC6 inhibitor | actives 61% (n = 920) | HEK293 TRPC4/mu-opioid, membrane potential fluorescence;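 active = rise or fall in signal beyond 3 SD of buffer-only wells in both replicate plates, either sign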;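 also: integrated kinetic ratio of fluorescence range over baseline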
HEK293 MPD ctr 2-1: second counter-screen for TRPC6 inhibitors: parental HEK293 cells. shares compounds with TRPC6 inhibitor. parental HEK293 membrane potential dye fluorescence; maximal acetylcholine challenge after compound addition. signal change vs control, % at 10 µM. actives 31% (n = 920). AID 2779;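 active = membrane potential signal moving either way by over 3 SD of the maximum-effect control, in both duplicate plates, meaning non-specific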
HEK293 MPD ctr-1: counter-screen for TRPC6 inhibitors: effect in parental HEK293 cells. shares compounds with TRPC6 inhibitor. parental HEK293 membrane potential dye fluorescence. membrane potential signal change, % at 10 µM. actives 60% (n = 920);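 active = membrane potential signal shifting up or down by more than 3 SD of buffer-only wells, on both duplicate plates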
HEK293 MPD ctr-2: checks TRPC6 modulator effects in parental HEK293 cells | membrane potential dye fluorescence | AID 488924 | actives 51% (n = 2,400) | shares compounds with TRPC6 inhibitor | membrane potential signal change, % at 10 µM;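 active = membrane potential signal moves up or down beyond 5 SD from buffer-only wells, on both duplicate plates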
HEK293 MPD ctr 2-2: second counter-screen for TRPC6 modulators: effect in parental HEK293 cells | shares compounds with TRPC6 inhibitor | membrane potential dye fluorescence; after compound, maximal acetylcholine stimulation | inhibition, % at 10 µM | actives 14% (n = 2,400);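 active = membrane potential signal drops by more than 5 SD from the mean control signal, in both duplicate plates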
TRPC4/MOR mod: selectivity of TRPC6 modulators against mouse TRPC4; shares compounds with TRPC6 inhibitor; HEK293 TRPC4/mu-opioid, membrane potential fluorescence; percent change from control (negative = decrease, positive = increase), % at 10 µM; actives 69% (n = 2,400); AID 488927;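 active = membrane potential signal moved up or down beyond 5 SD of buffer control wells, in both duplicate plates, actives on both sides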
TRPC4 ctr inh 2: second check of whether TRPC6 modulators also affect mouse TRPC4; shares compounds with TRPC6 inhibitor; HEK293 TRPC4/mu-opioid, membrane potential dye fluorescence; stimulated with maximal-effect DAMGO; inhibition, % at 10 µM; actives 55% (n = 2,400); AID 488928;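 active = drop in membrane potential signal beyond 5 SD of the control wells in both duplicate plates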;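 also: TRPC4 counter screen for TRPC6 hits run under conditions tuned for TRPC6 not TRPC4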
TRPC6 inh conf: confirmation of mouse TRPC6 inhibitors. actives 43% (n = 3,300). shares compounds with TRPC6 inhibitor. inhibition, % at 10 µM. HEK293-TRPC6, membrane potential dye, ACh-evoked depolarization;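 active = fluorescence ratio falls more than 5 SD below the full-stimulation control mean, in both duplicate runs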;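 also: integrated fluorescence ratio of peak minus minimum over baseline after agonist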
TRPC6 act confirm: mouse TRPC6 activator confirmation | AID 488961 | HEK293-TRPC6 membrane potential dye fluorescence, FDSS | activation, % at 10 µM | actives 11% (n = 2,800) | shares compounds with TRPC6 inhibitor;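 active = ratio signal rise beyond 5 SD above unstimulated control wells' mean, seen in both duplicate runs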
Of the large screens only hits and unclear results are named; the others gave an inactive call (follow-up assays come after a bar, where shown).

O=C(C=C1NCCN1)c1ccccc1	none
Cc1cc(OCCN2CCC(Cc3ccccc3)CC2)ccc1[N+](=O)[O-]	TRPC6 inhibitor -8.2 | TRPC4 sel inh 2 54% | TRPC4 spec inactive | HEK293 MPD ctr 2-1 inactive | HEK293 MPD ctr-1 inactive | TRPC6 inh conf inactive | TRPC6 act confirm inactive
Cc1cc(N2CCOCC2)c2c(N)c(Br)cc(C)c2n1	TRPC6 inhibitor -5.1 | HEK293 MPD ctr-2 -301% | HEK293 MPD ctr 2-2 inactive | TRPC4/MOR mod -57% | TRPC4 ctr inh 2 42% | TRPC6 inh conf inactive | TRPC6 act confirm inactive
O=C(CCCC(=O)Nc1ccccc1Br)N/N=C/c1c(F)cccc1Cl	none
Cc1ccc(CN(C)C(=O)c2ccccc2Sc2ccccc2C#N)cc1	TRPC6 inhibitor -5.07 | HEK293 MPD ctr-2 104.0% | HEK293 MPD ctr 2-2 inactive | TRPC4/MOR mod 22.0% | TRPC4 ctr inh 2 inactive | TRPC6 inh conf 62.5%
Cc1ccccc1Nc1c(-c2ccncc2)nc2ccc(Cl)cn12	TRPC6 inhibitor -5.8 | HEK293 MPD ctr-2 inactive | HEK293 MPD ctr 2-2 inactive | TRPC4/MOR mod -16% | TRPC4 ctr inh 2 70% | TRPC6 inh conf inactive | TRPC6 act confirm inactive
COc1ccc(CC(=O)Nc2cc(Cl)ccc2C(=O)O)cc1	none
Cc1cc(/C=N/n2c(COc3ccccc3C)nc3ccccc3c2=O)c(O)c([N+](=O)[O-])c1	none
CSc1nc(SCC(N)=O)c2c3c(sc2n1)CN(C)CC3	TRPC6 inhibitor -11 | HEK293 MPD ctr-2 -210% | HEK293 MPD ctr 2-2 68% | TRPC4/MOR mod -38% | TRPC4 ctr inh 2 47% | TRPC6 inh conf inactive | TRPC6 act confirm inactive
COc1cc(S(=O)(=O)N(Cc2cccnc2)Cc2cccc(OC)c2OC)ccc1-n1cnnn1	none
N/C(=N\OC(=O)c1ccco1)c1cccc(Br)c1	none
S=C1NCN(C2CCCCC2)CN1c1ccccc1	none
CN1CCN(CCCNC(=O)c2ccc3c(c2)N(Cc2ccccc2)CCS3)CC1	TRPC6 inhibitor -7.93 | TRPC4 sel inh 2 62.5% | TRPC4 spec inactive | HEK293 MPD ctr 2-1 inactive | HEK293 MPD ctr-1 inactive | TRPC6 inh conf inactive | TRPC6 act confirm inactive
